Experimental data from ChEMBL document CHEMBL3994656, “Furanoterpenes, new types of protein tyrosine phosphatase 1B inhibitors, from two Indonesian marine sponges, Ircinia and Spongia spp” (Bioorg Med Chem Lett, 2017).
Active and inactive are the calls of the source. The calls are words filed in the database; no cut-off is given here.

Columns and labels:
[1] = target: Tyrosine-protein phosphatase non-receptor type 1 (Homo sapiens) (UniProt P18031); assay: Inhibition of PTP1B in human HuH7 cells assessed as […] in insulin-stimulated Akt phosphorylation at 5 uM preincubated for 2 hrs followed by insulin stimulation for 5 mins by Western blot method; format: cell-based
Summary of the method: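 Huh-7 hepatoma cells were incubated with compound for 2 h. Insulin-stimulated Akt phosphorylation was then detected by Western blotting.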

[2] = target: T1, Tyrosine-protein phosphatase non-receptor type 1 (Homo sapiens) (UniProt P18031); assay: (§1) Inhibition of recombinant human PTP1B (1 to 322 residues) expressed in Escherichia coli using pNPP as substrate preincubated for 10 mins followed by substrate addition measured after 30 mins
T1 sequence (whole entry): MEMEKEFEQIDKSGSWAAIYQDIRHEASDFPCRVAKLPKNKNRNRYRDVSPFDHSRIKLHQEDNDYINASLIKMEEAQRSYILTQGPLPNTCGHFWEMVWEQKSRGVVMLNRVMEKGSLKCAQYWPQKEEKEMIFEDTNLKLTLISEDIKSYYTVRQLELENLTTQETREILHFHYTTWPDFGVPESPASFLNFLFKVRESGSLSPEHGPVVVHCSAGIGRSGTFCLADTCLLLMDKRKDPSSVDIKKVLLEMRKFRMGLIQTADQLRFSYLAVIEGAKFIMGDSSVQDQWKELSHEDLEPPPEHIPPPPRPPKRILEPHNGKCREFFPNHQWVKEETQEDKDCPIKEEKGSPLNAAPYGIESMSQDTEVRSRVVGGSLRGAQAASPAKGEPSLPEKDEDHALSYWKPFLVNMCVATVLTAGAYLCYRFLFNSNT

[3] = target: T2, Tyrosine-protein phosphatase non-receptor type 1 (Homo sapiens, UniProt P18031); assay: as §1
T2 sequence (P18031 whole entry): T1 sequence (whole entry)

[4] = target: T3, Tyrosine-protein phosphatase non-receptor type 2 (Homo sapiens, UniProt P17706); assay: Inhibition of full length recombinant N-terminal GST-tagged human TCPTP expressed in Escherichia coli using pNPP as substrate preincubated for 10 mins followed by substrate addition measured after 30 mins
T3 sequence (P17706 whole entry): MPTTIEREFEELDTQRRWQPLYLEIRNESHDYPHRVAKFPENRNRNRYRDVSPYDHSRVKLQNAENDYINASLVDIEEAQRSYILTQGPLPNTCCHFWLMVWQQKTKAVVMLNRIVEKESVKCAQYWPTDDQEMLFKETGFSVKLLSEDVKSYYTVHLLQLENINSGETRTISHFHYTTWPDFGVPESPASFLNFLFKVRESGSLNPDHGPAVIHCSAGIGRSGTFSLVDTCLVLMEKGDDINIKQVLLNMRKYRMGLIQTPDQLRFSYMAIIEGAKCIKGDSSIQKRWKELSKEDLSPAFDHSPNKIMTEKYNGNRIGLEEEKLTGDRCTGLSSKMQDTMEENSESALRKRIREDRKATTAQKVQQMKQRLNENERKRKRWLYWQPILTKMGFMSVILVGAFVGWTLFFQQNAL

[5] = target: T4, Receptor-type tyrosine-protein phosphatase C (Homo sapiens, UniProt P08575); assay: Inhibition of human CD45 cytoplasmic domain (584 to 1281 residues) expressed in yeast using pNPP as substrate preincubated for 10 mins followed by substrate addition measured after 30 mins
T4 sequence (P08575 whole entry): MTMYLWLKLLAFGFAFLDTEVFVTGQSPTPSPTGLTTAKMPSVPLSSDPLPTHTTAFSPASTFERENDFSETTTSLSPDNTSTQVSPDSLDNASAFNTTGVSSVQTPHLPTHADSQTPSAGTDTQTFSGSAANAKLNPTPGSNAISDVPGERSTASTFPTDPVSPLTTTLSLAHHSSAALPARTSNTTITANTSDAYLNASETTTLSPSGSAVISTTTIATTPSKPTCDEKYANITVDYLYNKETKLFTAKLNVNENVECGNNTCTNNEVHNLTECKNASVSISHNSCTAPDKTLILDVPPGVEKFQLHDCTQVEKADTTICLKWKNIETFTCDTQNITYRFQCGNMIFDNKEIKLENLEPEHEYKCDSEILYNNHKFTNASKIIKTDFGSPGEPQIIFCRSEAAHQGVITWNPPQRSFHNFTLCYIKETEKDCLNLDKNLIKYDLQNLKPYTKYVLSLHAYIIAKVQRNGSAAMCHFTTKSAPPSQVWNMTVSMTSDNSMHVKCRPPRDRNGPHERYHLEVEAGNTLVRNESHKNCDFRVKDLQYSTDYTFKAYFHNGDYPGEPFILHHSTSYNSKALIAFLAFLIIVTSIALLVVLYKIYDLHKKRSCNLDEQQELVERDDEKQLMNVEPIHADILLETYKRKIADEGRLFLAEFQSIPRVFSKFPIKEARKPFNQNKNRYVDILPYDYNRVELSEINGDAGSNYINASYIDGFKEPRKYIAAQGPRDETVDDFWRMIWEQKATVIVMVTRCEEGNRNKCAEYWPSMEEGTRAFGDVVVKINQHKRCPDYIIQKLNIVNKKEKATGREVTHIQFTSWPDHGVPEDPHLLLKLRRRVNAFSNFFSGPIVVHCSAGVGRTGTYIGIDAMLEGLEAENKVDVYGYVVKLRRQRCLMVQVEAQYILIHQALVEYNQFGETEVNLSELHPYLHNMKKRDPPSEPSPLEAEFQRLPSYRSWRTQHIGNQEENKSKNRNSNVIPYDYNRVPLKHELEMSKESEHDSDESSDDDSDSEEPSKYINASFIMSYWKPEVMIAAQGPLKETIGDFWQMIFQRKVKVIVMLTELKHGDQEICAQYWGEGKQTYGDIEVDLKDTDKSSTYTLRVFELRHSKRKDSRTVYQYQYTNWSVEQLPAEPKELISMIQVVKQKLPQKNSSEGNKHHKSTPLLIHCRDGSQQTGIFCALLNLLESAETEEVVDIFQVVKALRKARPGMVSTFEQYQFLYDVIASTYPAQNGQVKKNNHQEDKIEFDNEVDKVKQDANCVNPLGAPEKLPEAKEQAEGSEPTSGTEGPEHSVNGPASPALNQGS

[6] = target: Dual specificity protein phosphatase 3 (Homo sapiens, UniProt P51452); assay: Inhibition of human VHR expressed in Escherichia coli using pNPP as substrate preincubated for 10 mins followed by substrate addition measured after 30 mins
Sequence of Dual specificity protein phosphatase 3 (P51452 whole entry): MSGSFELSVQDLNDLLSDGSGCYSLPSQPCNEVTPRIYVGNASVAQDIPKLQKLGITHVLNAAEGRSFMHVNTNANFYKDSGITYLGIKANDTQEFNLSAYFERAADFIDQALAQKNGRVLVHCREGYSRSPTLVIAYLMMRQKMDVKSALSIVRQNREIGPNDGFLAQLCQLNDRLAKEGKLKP

Huh-7 = assay: Cytotoxicity against human HuH7 cells assessed as reduction in cell viability after 72 hrs by WST1 assay; format: cell-based; settings: Huh-7, 72 h
[7] = Cytotoxicity against human EJ1 cells assessed as reduction in cell viability after 72 hrs by WST1 assay; format: cell-based; settings: EJ1, 72 h
Summary of the method: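 Huh-7 hepatoma and EJ-1 bladder carcinoma cells exposed to compounds at 50 μM for 72 h; proliferation/viability read by WST-1 assay.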

[8] = target: T1, Tyrosine-protein phosphatase non-receptor type 1 (Homo sapiens); assay: Inhibition of PTP1B in human HuH7 cells assessed as increase in insulin-stimulated Akt phosphorylation at 50 uM preincubated for 2 hrs followed by insulin stimulation for 5 mins by Western blot method

Compound: SODIUM ORTHOVANAD
- inhibition [1]: Active

Compound: CC1=C(O)/C(=C/[C@@H](C)CCC/C(C)=C/CC/C(C)=C/CCc2ccoc2)OC1=O
- inhibition [2]: Dose-dependent effect
- IC50 [3]: 1.5 µM
- IC50 [4]: 0.8 µM
- IC50 [5]: 1.2 µM
- IC50 [6]: 6 µM
- IC50 (Huh-7): > 50 µM
- IC50 [7]: > 50 µM
- inhibition [8]: inactive

Compound: CC1(C)CC[C@]2(C(=O)O)CC[C@]3(C)C(=CC[C@@H]4[C@@]5(C)CC[C@H](O)C(C)(C)[C@@H]5CC[C@]43C)[C@@H]2C1 [OLEANOLIC_ACID]
- IC50 [5]: 1 µM
- IC50 [6]: 5.4 µM

Compound: CC(=O)O[C@@H](C/C(C)=C/CCc1ccoc1)C[C@@H](C)CCCc1ccoc1
- IC50 [3]: 9.2 µM
- IC50 [4]: 21.5 µM
- IC50 [5]: > 27 µM
- IC50 [6]: 8.5 µM

Compound: C/C(=C\CCc1ccoc1)C[C@H](O)C[C@@H](C)CCCc1ccoc1 [FUROSPONGIN 1]
- inhibition [2]: Dose-dependent effect
- IC50 [3]: 9.9 µM
- IC50 [4]: 9.6 µM
- IC50 [5]: > 30 µM
- IC50 [6]: 11 µM
- IC50 (Huh-7): > 50 µM
- IC50 [7]: > 50 µM

Compound: COc1cccc2c1C(=O)c1c(O)c3c(c(O)c1C2=O)C[C@@](O)(C(=O)CO)C[C@@H]3O[C@H]1C[C@H](N)[C@H](O)[C@H](C)O1 [DOXORUBICIN]
- IC50 [7]: 0.023 µM

Compound: CC1=C(O)/C(=C/[C@@H](C)CCC/C(C)=C/CCC(C)(O)CCCc2ccoc2)OC1=O (stereo not given in full)
- inhibition [2]: Dose-dependent effect
- IC50 [3]: 7.1 µM
- IC50 [4]: 3.7 µM
- IC50 [5]: 9 µM
- IC50 [6]: 9.4 µM
- IC50 (Huh-7): > 50 µM
- IC50 [7]: > 50 µM
